# Measured values taken from publication PMC6092622 (The EMBO Journal, 2018).
# Like-named read-outs stand apart in the source and are kept apart here.
# Assays:
# IKK and SOD1/IKK mice = format: in vivo, mouse
# In short: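 Transgene expression was active in the sustained cohort (DOX withdrawn at P20–25). Mice of all four genotypes got a Porcupine inhibitor by daily oral gavage at 10 mg/kg for 12 days, from P25 (sacrificed at P38) or from P90 (to P102). It was suspended in PBS + 5% Tween-80 + 5% PEG-400; vehicle controls were included. Spinal cord sections were immunostained; Ki-67 and CD45 required citrate antigen retrieval. Cell densities are per area unit.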
# human CB2 [1] = target: T1, human CB2 (Homo sapiens, UniProt P34972); test: cAMP assay in CHO cells stably expressing human CB2; format: cell-based; conditions: in words
# T1 sequence (P34972 whole entry): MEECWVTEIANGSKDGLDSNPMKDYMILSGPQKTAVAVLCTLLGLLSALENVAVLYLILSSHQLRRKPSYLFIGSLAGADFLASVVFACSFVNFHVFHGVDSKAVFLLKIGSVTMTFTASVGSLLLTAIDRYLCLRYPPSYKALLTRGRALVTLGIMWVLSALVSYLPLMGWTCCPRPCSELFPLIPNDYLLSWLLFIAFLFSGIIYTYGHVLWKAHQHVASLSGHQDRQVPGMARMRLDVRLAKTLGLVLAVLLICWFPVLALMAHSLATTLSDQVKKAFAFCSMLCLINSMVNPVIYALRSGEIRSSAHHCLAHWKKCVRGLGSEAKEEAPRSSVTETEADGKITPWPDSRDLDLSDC
# In short: (§1)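 cAMP assays were run in CHO cells stably expressing human CB2 or mouse CB2. Efficacy is expressed as % of the response to 1 μM CP55940.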
# SOD1 (G93A) mice = test: CB2 ligands given i.p. to SOD1; format: in vivo, mouse; conditions: for fraction of LC3A bright MN: P25 to P35, vehicle 23.4 ± 7.7; for misfolded SOD1: high-burden MN fraction: P25 to P35, vehicle 25.4 ± 5.5%; for %IBA1+ area (microglial expansion): P25 to P35, SOD1-veh 9.7 ± 0.4%
# In short: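 Male SOD1(G93A) mice got daily i.p. CB2 agonists (10 mg/kg) or inverse agonist (30 mg/kg) as a microsuspension in 1% Tween-80/0.9% NaCl with 0.2% parabens, or vehicle. Spinal cords were perfusion-fixed and cut into 40 μm free-floating sections. CD4 was stained after citrate-heat antigen retrieval. IBA1 was scored as the thresholded area fraction of ventral-horn ROIs. High-burden MN cutoff: 75th percentile of vehicle-treated SOD1. Used 8–10 sections/mouse, ≥4 mice/group.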
# WT mice = test: CB2 agonists given to WT mice, IBA1 immunostaining; format: in vivo, mouse; conditions: IBA1 staining
# mouse CB2 = mouse CB2 (Mus musculus, UniProt P47936); test: cAMP assay in CHO cells stably expressing mouse CB2; format: cell-based; conditions: in words
# Chain of mouse CB2 (P47936 whole entry): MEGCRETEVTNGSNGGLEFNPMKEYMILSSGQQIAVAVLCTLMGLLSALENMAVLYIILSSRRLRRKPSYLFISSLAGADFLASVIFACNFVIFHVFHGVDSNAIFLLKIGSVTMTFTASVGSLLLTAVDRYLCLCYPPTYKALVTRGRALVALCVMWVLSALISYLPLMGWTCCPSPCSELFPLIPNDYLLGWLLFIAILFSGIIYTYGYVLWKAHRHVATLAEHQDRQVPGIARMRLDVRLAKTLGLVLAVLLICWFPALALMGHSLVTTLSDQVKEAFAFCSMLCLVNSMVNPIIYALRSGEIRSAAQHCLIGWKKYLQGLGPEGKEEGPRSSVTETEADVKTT
# In short: as §1
# human CB2 [2] = target: T1, human CB2; format: binding; conditions: CB2 versus CB1, as stated in text
# In short: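 Competition binding used [3H]-CP55940 radioligand on membranes from cells expressing human CB2 or human CB1, so that selectivity could be compared. Each compound was tested at 10 concentrations in triplicate. Ki values were calculated from a single experiment.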
# [3] = 30 mg/kg once daily i.p., P25 to P35
# [4] = 10 mg/kg once daily i.p., P25 to P35
Compound,"functional activity in cAMP assay, human CB2 (human CB2 [1])",effect on microglial size in WT animals (WT mice),"functional activity in cAMP assay, mouse CB2 (mouse CB2)",binding selectivity against CB1 (human CB2 [2]) [fold],infiltration of CD4+ lymphocytes in spinal cord (SOD1 (G93A) mice; [4]),%IBA1+ area (microglial expansion) (SOD1 (G93A) mice; 10 mg/kg once daily i.p.) [%],fraction of LC3A bright MN (SOD1 (G93A) mice; 10 mg/kg once daily i.p.) [%],misfolded SOD1: high-burden MN fraction (SOD1 (G93A) mice; 10 mg/kg once daily i.p.) [%],also measured
Cc1cc(-c2ccc(CC(=O)Nc3ccc(-c4cccnc4)cc3)cc2)ccn1 [Compound C59],–,–,–,–,–,–,–,–,"WNT5a immunoreactivity (IKK and SOD1/IKK mice; 10 mg/kg daily oral gavage for 12 days from P25, sacrifice at P38): < 10 % of vehicle‐treated (Veh) SOD1/IKK; decrease in misfolded SOD1 and LC3A levels in SOD1/IKK versus SOD1 littermates (IKK and SOD1/IKK mice; 10 mg/kg daily oral, P25-P38): completely reverted; number of CD45+ cells (IKK and SOD1/IKK mice; IKK and SOD1/IKK mice, late phase P90 to P102): significantly decreased; number of CD11b+KI-67+ cells (IKK and SOD1/IKK mice; IKK mice, 10 mg/kg daily oral, P25-P38, IKK-Veh 11.0 ± 3.0): 5.4 ± 0.2 cells per 10^4 μm^2; overall IBA1+ area (IKK and SOD1/IKK mice; IKK mice, 10 mg/kg daily oral, P25-P38, IKK-Veh 52.1 ± 6.5): 30.5 ± 4.6%; microglial density (number of IBA1+ cells) (IKK and SOD1/IKK mice; IKK mice, 10 mg/kg daily oral, P25-P38, vehicle 30.4 ± 1.8): 18.2 ± 1.7 cells/10^4 μm^2; number of IBA1+ cells at P102 (IKK and SOD1/IKK mice; IKK mice, late phase P90 to P102, IKK-Veh 16.5 ± 0.7): 7.8 ± 0.3; number of CD11b+KI-67+ cells (IKK and SOD1/IKK mice; SOD1/IKK mice, 10 mg/kg daily oral, P25-P38, SOD1/IKK-Veh 18.0 ± 2.0): 5.0 ± 1.3 cells per 10^4 μm^2; overall IBA1+ area (IKK and SOD1/IKK mice; SOD1/IKK mice, 10 mg/kg daily oral, P25-P38, SOD1/IKK-Veh 53.6 ± 3.9): 39.2 ± 4.9%; microglial density (number of IBA1+ cells) (IKK and SOD1/IKK mice; SOD1/IKK mice, 10 mg/kg daily oral, P25-P38, vehicle 36.2 ± 6.1): 20.2 ± 4.0 cells/10^4 μm^2; number of IBA1+ cells at P102 (IKK and SOD1/IKK mice; SOD1/IKK mice, late phase P90 to P102, SOD1/IKK-Veh 15.8 ± 0.2): 9.41 ± 0.35; number of CD45+ cells (IKK and SOD1/IKK mice; early administration, 10 mg/kg daily oral, P25-P38): strongly decreased"
"CNC(=O)[C@@H](NC(=O)c1cc(OCC2(C)COC2)c(C2CC2)cn1)C(C)(C)C [RO6851228, 5-Cyclopropyl-N-[(1S)-2,2-dimethyl-1-(methylcarbamoyl)propyl]-4-[(3-methyloxetan-3-yl)methoxy]pyridine-2-carboxamide]",inverse agonist activity,–,–,–,–,–,–,–,infiltration of CD4+ lymphocytes in spinal cord (SOD1 (G93A) mice; [3]): did not affect lymphocyte infiltration; microglial morphology (SOD1 (G93A) mice; [3]): expansion of the size and of the complexity of microglial processes; fraction of LC3A bright MN (SOD1 (G93A) mice; 30 mg/kg once daily i.p.): 11.4 ± 13.9%; misfolded SOD1: high-burden MN fraction (SOD1 (G93A) mice; 30 mg/kg once daily i.p.): 10.2 ± 5.1%
"Cc1nonc1Cn1nnc2c(N3CC[C@H](O)C3)nc(C(C)(C)C)nc21 [RO6866945, (3S)-1-[5-tert-Butyl-3-[(4-methyl-1,2,5-oxadiazol-3-yl)methyl]triazolo[4,5-d]pyrimidin-7-yl]pyrrolidin-3-ol]",full agonists,did not affect microglial size,full agonists,939,did not affect lymphocyte infiltration,4.9 ± 0.2,70.8 ± 11.2,42.3 ± 8.7,–
"Cc1nc([C@@](C)(CC2CC2)NC(=O)c2cc(OCC(F)(F)F)c(C3CC3)cn2)no1 [RO6871085, 5-Cyclopropyl-N-[(1R)-2-cyclopropyl-1-methyl-1-(5-methyl-1,2,4-oxadiazol-3-yl)ethyl]-4-(2,2,2-trifluoroethoxy)pyridine-2-carboxamide]",full agonists,–,full agonists,44,increased the number of CD4^+ cells,5.2 ± 0.3,45.4 ± 5.6,69.1 ± 9.5,–
"NC(=O)[C@@H]1CC(F)(F)CN1C(=O)c1ccc(N2CC(F)(F)C2)c(OCC2CC2)n1 [RO6895896, (2S)-1-[6-(Cyclopropylmethoxy)-5-(3,3-difluoroazetidin-1-yl)pyridine-2-carbonyl]-4,4-difluoro-pyrrolidine-2-carboxamide]",full agonists,did not affect microglial size,full agonists,–,did not affect lymphocyte infiltration,6.0 ± 0.2,73.4 ± 12.4,72.4 ± 11.3,–
